The record followed here is ChEMBL document CHEMBL4130442, “Design, synthesis and structure-activity relationship studies of a focused library of pyrimidine moiety with anti-proliferative and anti-metastasis activities in triple negative breast cancer” (Eur J Med Chem, 2017).

The target in series [1] is T1, Platelet-derived growth factor receptor beta (Homo sapiens, UniProt P09619). In words: Inhibition of PDGFRbeta in human MDA-MB-231 cells assessed as ULK Ser317 phosphorylation level at 2.5 uM incubated for 24 hrs in absence of PDGFRbeta siRNA by Western blot relative to untreated control. It is filed as cell-based. The gist of the method:
(§1)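 Cells were transfected with control or PDGFR-β siRNA, then treated with 2.5 μM compound for 24 h. PDGFR-β-AKT-ULK1 pathway phospho-proteins were assessed by western blot: lysis in Hepes pH 7.4 / Triton buffer, 10-15% SDS-PAGE, PVDF, ECL detection, β-actin as loading control.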
In general terms: A western blot detects proteins with antibodies after separation by electrophoresis.

The target in series [2] is T1, Platelet-derived growth factor receptor beta. In words: Inhibition of PDGFRbeta in human MDA-MB-231 cells assessed as Akt Thr305 phosphorylation level at 10 uM incubated for 24 hrs by Western blot relative to untreated control. Type of series: cell-based. The method in brief:
(§2)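 Cells were treated 24 h at several concentrations. Pooled adherent and floating cells were lysed in Hepes 50 mM pH 7.4 / 1% Triton X-100 buffer with vanadate, NaF, EDTA, PMSF, aprotinin and leupeptin. Equal protein was run on 10-15% SDS-PAGE and blotted to PVDF. PDGFR-β-AKT-ULK1 pathway phospho-proteins were probed and detected by ECL, with β-actin as loading control.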

For series [3], the system named is MDA-MB-231. The series can be described thus: Effect on total Akt protein level in human MDA-MB-231 cells at 2.5 uM incubated for 24 hrs by Western blot relative to untreated control. Type of series: ADME, cell-based. The note with it: mda-mb-231, 24 h. The gist of the method:
(§3)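 MDA-MB-231 cells were exposed for 24 h. Adherent and floating cells were pooled and lysed for 1 h at 4 °C in 50 mM Hepes pH 7.4 with 1% Triton X-100, orthovanadate, NaF, EDTA, PMSF, aprotinin and leupeptin. After 12,000 rpm clearing, equal protein was run on 10-15% SDS-PAGE and blotted to PVDF. Detection used HRP-ECL, with β-actin as loading control and densitometric quantification.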

The test system of series [4] is MDA-MB-231. In words: Induction of apoptosis in human MDA-MB-231 cells assessed as change in cleaved PARP protein level at 2.5 uM incubated for 24 hrs by Western blot method relative to untreated control. Type of series: functional. The method in brief:
as §3

The target of series [5] is T1, Platelet-derived growth factor receptor beta. The series can be described thus: Inhibition of PDGFRbeta in human MDA-MB-231 cells assessed as Akt Thr305 phosphorylation level at 2.5 uM incubated for 24 hrs in presence of PDGFRbeta siRNA by Western blot relative to untreated control. It is filed as cell-based. The method in brief:
as §1

The target is the same in series [6]. In words: Inhibition of PDGFRbeta in human MDA-MB-231 cells assessed as mTOR Ser2448 phosphorylation level at 2.5 uM incubated for 24 hrs by Western blot relative to untreated control. Type of series: cell-based. The method in brief:
as §2

Series [7] has as its system MDA-MB-231. The series can be described thus: Effect on total ERK1/2 protein level in human MDA-MB-231 cells at 2.5 uM incubated for 24 hrs in presence of PDGFRbeta siRNA by Western blot relative to untreated control. It is filed as cell-based. The following applies: mda-mb-231, 24 h.
Series [8] relates to MDA-MB-231. The series can be described thus: Induction of apoptosis in human MDA-MB-231 cells assessed as change in cleaved caspase-3 protein level at 10 uM incubated for 24 hrs by Western blot method relative to untreated control. It is filed as functional. The gist of the method:
as §3

The test system of series [9] is MDA-MB-231. In words: Effect on total MEK1/2 protein level in human MDA-MB-231 cells at 5 uM incubated for 24 hrs in presence of PDGFRbeta siRNA by Western blot relative to untreated control. Type of series: cell-based. The note with it: mda-mb-231, 24 h.
Series [10] deals with MCF7. The series can be described thus: Antiproliferative activity against human MCF7 cells incubated for 24 hrs by MTT assay. Type of series: functional, cell-based. The note with it: MCF7, 24 h.
Series [11] concerns the target T1, Platelet-derived growth factor receptor beta. In words: Inhibition of PDGFRbeta in human MDA-MB-231 cells assessed as Akt Ser473 phosphorylation level at 10 uM incubated for 24 hrs by Western blot relative to untreated control. Type of series: cell-based. The method in brief:
as §2

Series [12] has the same target. In words: Inhibition of PDGFRbeta in human MDA-MB-231 cells assessed as mTOR Ser2448 phosphorylation level at 10 uM incubated for 24 hrs by Western blot relative to untreated control. Type of series: cell-based. The method in brief: as §2
The target is the same in series [13]. The series can be described thus: Inhibition of PDGFRbeta in human MDA-MB-231 cells assessed as ULK Ser555 phosphorylation level at 10 uM incubated for 24 hrs by Western blot relative to untreated control. It is filed as cell-based. The gist of the method:
as §2

The target is the same in series [14]. The series can be described thus: Inhibition of PDGFRbeta in human MDA-MB-231 cells assessed as Akt Ser473 phosphorylation level at 2.5 uM incubated for 24 hrs in presence of PDGFRbeta siRNA by Western blot relative to untreated control. It is filed as cell-based. The gist of the method:
as §1

Series [15] concerns MDA-MB-231. The series can be described thus: Effect on total ULK1 protein level in human MDA-MB-231 cells at 2.5 uM incubated for 24 hrs by Western blot relative to untreated control. It is filed as ADME, cell-based. The note with it: mda-mb-231, 24 h. The method in brief: as §3
For series [16], the system named is MDA-MB-231. In words: Effect on total Ras protein level in human MDA-MB-231 cells at 10 uM incubated for 24 hrs by Western blot relative to untreated control. The note with it: mda-mb-231, 24 h.
The target of series [17] is T1, Platelet-derived growth factor receptor beta. In words: Inhibition of PDGFRbeta in human MDA-MB-231 cells assessed as PDGFRbeta Tyr740 phosphorylation level at 2.5 uM incubated for 24 hrs in presence of control siRNA by Western blot relative to untreated control. It is filed as cell-based. The method in brief: as §1
For series [18] the target is unchanged. In words: Inhibition of PDGFRbeta in human MDA-MB-231 cells assessed as mTOR Ser2448 phosphorylation level at 5 uM incubated for 24 hrs by Western blot relative to untreated control. Type of series: cell-based. The method in brief:
as §2

Series [19] relates to MDA-MB-231. The series can be described thus: Effect on total PDGFRbeta protein level in human MDA-MB-231 cells at 10 uM incubated for 24 hrs by Western blot relative to untreated control. It is filed as ADME, cell-based. The following applies: mda-mb-231, 24 h. The method in brief:
as §3

The test system of series [20] is MDA-MB-231. The series can be described thus: Effect on total ERK1/2 protein level in human MDA-MB-231 cells at 10 uM incubated for 24 hrs in presence of PDGFRbeta siRNA by Western blot relative to untreated control. Type of series: cell-based. The note with it: mda-mb-231, 24 h.
Series [21] has as its system MDA-MB-231. The series can be described thus: Induction of autophagy in human MDA-MB-231 cells assessed as change in LC3-2 protein level at 10 uM incubated for 24 hrs by Western blot method relative to untreated control. It is filed as functional. The method in brief: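 MDA-MB-231 cells (ATCC; DMEM, 10% FBS, 5% CO2) were treated 24 h over a concentration series. Adherent and floating cells were pooled and lysed 1 h at 4 °C (50 mM Hepes pH 7.4, 1% Triton X-100, phosphatase/protease inhibitors). Equal protein was run on 10-15% SDS-PAGE, transferred to PVDF, probed for Beclin-1, p62 and LC3 with HRP/ECL detection, and normalised to β-actin.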

Series [22] deals with T1, Platelet-derived growth factor receptor beta. The series can be described thus: Inhibition of PDGFRbeta in human MDA-MB-231 cells assessed as ULK Ser317 phosphorylation level at 10 uM incubated for 24 hrs by Western blot relative to untreated control. Type of series: cell-based. The gist of the method: as §2
The test system of series [23] is MDA-MB-231. In words: Induction of apoptosis in human MDA-MB-231 cells assessed as change in cleaved PARP protein level at 10 uM incubated for 24 hrs by Western blot method relative to untreated control. Type of series: functional. The method in brief:
as §3

For series [24], the system named is MDA-MB-231. In words: Antiproliferative activity against human MDA-MB-231 cells incubated for 24 hrs by MTT assay. It is filed as functional, cell-based. The note with it: MDA-MB-231, 24 h. The method in brief:
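MDA-MB-231 cells grown in DMEM with 10% FBS under 5% CO2 were seeded at 5×10^4 cells/ml. After 24 h, a concentration series was added for 24, 48 or 72 h and viability was read by MTT. IC50 is mean ± SD of triplicates.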
A general note: Tetrazolium dyes change colour on reduction, which living cells bring about.

T1 sequence (P09619 whole entry): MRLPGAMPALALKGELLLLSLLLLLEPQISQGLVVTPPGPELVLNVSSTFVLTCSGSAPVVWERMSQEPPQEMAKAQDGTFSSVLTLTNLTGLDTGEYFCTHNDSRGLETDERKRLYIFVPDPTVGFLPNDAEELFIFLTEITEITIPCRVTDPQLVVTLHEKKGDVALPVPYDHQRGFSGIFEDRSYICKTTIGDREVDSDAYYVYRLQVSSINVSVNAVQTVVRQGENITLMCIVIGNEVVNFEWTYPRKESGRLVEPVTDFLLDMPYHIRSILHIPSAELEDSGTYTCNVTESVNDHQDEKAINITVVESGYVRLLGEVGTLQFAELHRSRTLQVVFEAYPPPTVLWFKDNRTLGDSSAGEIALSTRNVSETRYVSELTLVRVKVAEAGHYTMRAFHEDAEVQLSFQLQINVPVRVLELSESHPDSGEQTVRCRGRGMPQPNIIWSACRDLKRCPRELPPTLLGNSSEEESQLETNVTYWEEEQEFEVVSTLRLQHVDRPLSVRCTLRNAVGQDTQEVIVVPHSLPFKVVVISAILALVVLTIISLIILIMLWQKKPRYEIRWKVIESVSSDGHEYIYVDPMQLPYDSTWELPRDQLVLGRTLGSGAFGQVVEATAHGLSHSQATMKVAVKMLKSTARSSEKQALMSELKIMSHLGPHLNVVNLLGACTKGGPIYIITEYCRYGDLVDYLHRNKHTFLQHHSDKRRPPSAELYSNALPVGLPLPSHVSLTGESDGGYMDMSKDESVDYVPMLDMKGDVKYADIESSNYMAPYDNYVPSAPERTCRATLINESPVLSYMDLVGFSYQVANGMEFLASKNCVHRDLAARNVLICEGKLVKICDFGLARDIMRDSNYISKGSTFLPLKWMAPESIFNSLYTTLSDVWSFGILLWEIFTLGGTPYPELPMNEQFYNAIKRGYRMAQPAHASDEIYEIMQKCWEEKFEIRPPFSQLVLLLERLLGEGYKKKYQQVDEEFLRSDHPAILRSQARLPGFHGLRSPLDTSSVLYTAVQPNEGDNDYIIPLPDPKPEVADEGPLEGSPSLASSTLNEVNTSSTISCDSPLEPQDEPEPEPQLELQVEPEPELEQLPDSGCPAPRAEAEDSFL

As for `COc1cccc(Nc2cc(N3CCN(C(=O)Nc4ccc(C(F)(F)F)cc4)CC3)ncn2)c1`, the fold change (FC) in series [1] is 3.67; in series [2], 0.12; in series [3] it was 0.89; in series [4], 0.89; in series [5], 0.04; in [6] it was 0.74. Also, the “fold change (FC)” value in series [7] is 1.08; in series [8], 0.32; in series [9], 1.08; in series [11] it was 0.18; in series [12] it was 0.16; in [13] it was 5.6. The fold change (FC) in series [14] worked out at 0.52; in [15] it was 0.89; in [16], 2.32; in series [17], 0.08; in series [18] it was 0.23; in [19], 0.55. The “fold change (FC)” value is 1.53 in series [20], 2.7 in [21], 3.2 in series [22] and 0.97 in [23]. The IC50 in [10] was 2160 nM; in series [24], 730 to 750 nM.

Usually IC50 stands for the concentration at which inhibition is half-maximal. Read a low IC50 as higher potency.
